Legend:
Rattus norvegicus [1] = organism: Rattus norvegicus; experiment: Brain mitochondrial activity measured at 0 min of incubation at 100 uM concentration; format: functional
Summary of the method: (§1)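 Rat brain mitochondria isolated by differential centrifugation of homogenates in 0.25 M sucrose, pH 7.4, then suspended in 0.1 M phosphate buffer, pH 7.2, at 37 °C. Inhibitor added at zero time, then saturating 1 mM kynuramine added after the incubation period. MAO activity read fluorimetrically. Percent inhibition reported from three experiments in duplicate.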

[2] = Ki value measured for the inhibition of copper dependent amine oxidase in bovine plasma; format: cell-free
Summary of the method: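 Bovine plasma amine oxidase, 36 µg/mL (0.2 µM), in 0.1 M phosphate buffer, pH 7.2. Benzylamine at 0.5, 2.5 and 5 mM, with no preincubation. Rate measured as benzaldehyde formed per minute at 37 °C. Apparent Ki taken from Dixon plots.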

Rattus norvegicus [3] = organism: Rattus norvegicus; experiment: Brain mitochondrial activity measured at 120 min of incubation at 1 uM concentration; format: functional; summary of the method: as §1
Rattus norvegicus [4] = organism: Rattus norvegicus; experiment: Brain mitochondrial activity measured at 120 min of incubation at 10 uM concentration; format: functional; summary of the method: as §1
Rattus norvegicus [5] = organism: Rattus norvegicus; experiment: Brain mitochondrial activity measured at 120 min of incubation at 100 uM concentration; format: functional; summary of the method: as §1
[6] = Effect on placental diamine oxidase (0.1 uM) after 30 min of incubation at pH 7.2; design: species or system Homo sapiens; conditions: read-out: I50
Summary of the method: (§2)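 Purified human placental diamine oxidase at 0.1 µM in 0.1 M phosphate buffer, pH 7.2, at 37 °C. Inhibitor added at zero time. After preincubation, saturating 3 mM p-[(dimethylamino)methyl]benzylamine added. Product aldehyde followed at 250 nm (E = 10.400 M-1 cm-1). I50 is the concentration giving 50% loss of activity. Two experiments in duplicate.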

Rattus norvegicus [7] = organism: Rattus norvegicus; experiment: Brain mitochondrial activity measured at 0 min of incubation at 10 uM concentration; format: functional; summary of the method: as §1
Rattus norvegicus [8] = organism: Rattus norvegicus; experiment: Brain mitochondrial activity measured at 0 min of incubation at 1 uM concentration; format: functional; summary of the method: as §1
[9] = Ki value measured for the inhibition of human placenta diamine oxidase
Summary of the method: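 Human placental diamine oxidase, 47 µg/mL (0.2 µM), in 0.1 M phosphate buffer, pH 7.2, with no preincubation. […] oxidation followed at 250 nm at 37 °C. Apparent Ki estimated from Dixon plots.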

[10] = Effect on placental diamine oxidase (0.1 uM) after 0 min of incubation at pH 7.2; design: species or system Homo sapiens; conditions: read-out: I50; summary of the method: as §2
[11] = Effect on plasma amine oxidase (0.1 uM) after 60 min of incubation at pH 7.2; format: cell-free; conditions: 1 h, read-out: I50
Summary of the method: (§3)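 Purified bovine plasma amine oxidase at 0.1 µM in 0.1 M phosphate buffer, pH 7.2, at 37 °C. Inhibitor added at zero time and preincubated. Saturating 3 mM benzylamine then added and benzaldehyde formation read at 250 nm (E = 12.500 M-1 cm-1). I50 is the concentration halving activity. Two experiments in duplicate.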

[12] = Effect on plasma amine oxidase (0.1 uM) after 30 min of incubation at pH 7.2; format: cell-free; conditions: 0.5 h, read-out: I50; summary of the method: as §3
[13] = Effect on plasma amine oxidase (0.1 uM) after 15 min of incubation at pH 7.2; format: cell-free; conditions: 0.25 h, read-out: I50; summary of the method: as §3
[14] = Effect on plasma amine oxidase (0.1 uM) after 0 min of incubation at pH 7.2; format: cell-free; conditions: 0 h, read-out: I50; summary of the method: as §3

Ki [2] [µM]	IC50 [6] [µM]	Ki [9] [µM]	IC50 [10] [µM]	IC50 [11] [µM]	IC50 [12] [µM]	IC50 [13] [µM]	IC50 [14] [µM]	SMILES	Inhibition (Rattus norvegicus [1]) [%]	Inhibition (Rattus norvegicus [3]) [%]	Inhibition (Rattus norvegicus [4]) [%]	Inhibition (Rattus norvegicus [5]) [%]	Inhibition (Rattus norvegicus [7]) [%]	Inhibition (Rattus norvegicus [8]) [%]
300	100	250	100					NNC(=O)c1ccccc1-n1cccc1	0	3	5	6	0	0
0.7	10	100	50					NNC(=O)Cc1cccc(-n2cccc2)c1	3	0	3	15	2	0
80	50	100	200					NNC(=O)c1ccc(-n2cccc2)cc1	0	2	16	18	0	0
				5	10	10	100	NNC(=O)c1ccncc1 [ISONIAZID]	19	16	16	22	14	12
85	100	110	100					NNC(=O)c1cccc(-n2cccc2)c1	0	0	5	8	0	0

Second part, the compound before the results:

SMILES	Ki [2] [µM]	IC50 [6] [µM]	Ki [9] [µM]	IC50 [10] [µM]	IC50 [11] [µM]	IC50 [12] [µM]	IC50 [13] [µM]	IC50 [14] [µM]	Inhibition (Rattus norvegicus [1]) [%]	Inhibition (Rattus norvegicus [3]) [%]	Inhibition (Rattus norvegicus [4]) [%]	Inhibition (Rattus norvegicus [5]) [%]	Inhibition (Rattus norvegicus [7]) [%]	Inhibition (Rattus norvegicus [8]) [%]
NNC(=O)Cc1ccc(-n2cccc2)cc1	0.5	10	10	10					6	2	4	9	0	0
CC(C)=NNC(=O)Cc1ccc(-n2cccc2)cc1	0.8	10	10	50					0	12	12	18	0	0
Cc1ccc(C)n1-c1ccc(CC(=O)NN)cc1	10	50		100					2	0	0	3	0	0

From ChEMBL document CHEMBL1124086, “Inhibition of copper-dependent amine oxidases by some hydrazides of pyrrol-1-ylbenzoic and pyrrol-1-ylphenylacetic acids” (J Med Chem, 1988)
